Active and inactive are the calls of the source. The rule behind the calls is not given here.
Tests used:
[1] = Selectivity index, ratio of CC50 for cytotoxic activity against mock-infected human MT4 cells to EC50 for antiviral activity against HIV2 ROD […] infected in human MT4 cells; type: toxicity, cell-based; conditions: mock-infected (CC50) and HIV2 ROD infected (EC50)
Outline: (§1)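 SI calculated as CC50 (mock-infected MT-4, MTT, 5 days) divided by EC50 against HIV-1 IIIB or HIV-2 ROD in MT-4 cells measured in the same MTT cytoprotection assay.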

[2] = Selectivity index, ratio of CC50 for cytotoxic activity against mock-infected human MT4 cells to EC50 for antiviral activity against HIV1 3B infected in human MT4 cells; type: toxicity, cell-based; conditions: mock-infected (CC50) and HIV1 3B infected (EC50); outline: as §1
[3] = test system: Human immunodeficiency virus 2; assay: Antiviral activity against HIV2 ROD […] infected in human MT4 cells assessed as inhibition of viral-induced cytopathic effect by MTT assay; type: functional, organism-based, ISOLATE ROD
Outline: (§2)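 MT-4 cells resuspended at 6×10^5 cells/mL and infected with HIV-1 IIIB or HIV-2 ROD at 100-300 CCID50. Compounds tested as serial five-fold dilutions in triplicate wells. Viability read by MTT reduction at 540 and 690 nm after 5 days. Median OD of two or three wells used. EC50 is the concentration giving 50% protection from viral cytopathicity.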

[4] = test system: Human immunodeficiency virus 1; assay: Antiviral activity against HIV1 3B infected in human MT4 cells assessed as inhibition of viral-induced cytopathic effect by MTT assay; type: functional, organism-based; outline: as §2
[5] = (§3) Cytotoxic activity against mock-infected human MT4 cellls assessed as reduction in cell viability by MTT assay; type: cell-based; conditions: mock-infected MT4 cells
Outline: (§4)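 Mock-infected MT-4 cells (6×10^5 cells/mL) run in parallel with infected wells. Compounds tested as serial five-fold dilutions in triplicate. Viability read by MTT at 540/690 nm after 5 days, using the median OD of two or three wells. CC50 is the concentration reducing mock-infected cell viability by 50%. '>' marks the highest concentration tested that was non-cytotoxic.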

[6] = target: Human immunodeficiency virus type 1 reverse transcriptase (Human immunodeficiency virus 1) (UniProt Q72547); assay: Inhibition of RNase H inhibition activity of HIV-1 BH10 reverse transcriptase expressed in Escherichia coli at 100 uM pre-incubated for 5 mins before [32P]-labeled template primer 31Trna/21P addition by polyacrylamide gel electrophoresis method
Outline: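 Recombinant WT HIV-1 BH10 RT (20-40 nM) preincubated with compound for 5 min at 37°C. Buffer: 50 mM Tris-HCl pH 8.0, 50 mM NaCl, 5 mM MgCl2, 5% DMSO. Reactions started with 25 nM 5'-[32P]-labeled 31Trna/21P template-primer. Sampled from 0 to 4 min at 37°C, quenched with EDTA/formamide, and resolved by denaturing PAGE.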

[7] = test system: MT4; assay: as §3; type: cell-based; conditions: mt4; outline: as §4
[8] = Human immunodeficiency virus 2, ISOLATE ROD, MT4
[9] = Human immunodeficiency virus 1, 3B, MT4

inhibition [6] | Structure (SMILES) | selectivity ratio [1] | selectivity ratio [2] | EC50 [3, 8] [µM] | EC50 [4, 9] [µM] | CC50 [5] [µM] | EC50 [3] [µM] | EC50 [4] [µM] | CC50 [7] [µM]
 | Cc1ccccc1Cn1cc(Cn2c(=O)n(O)c(=O)c3cc(Br)ccc32)nn1 | < 1 | < 1 | > 17.8 | > 17.8 | 17.8 |  |  | 
 | O=c1c2cc(Br)ccc2n(Cc2cn(Cc3cccc(F)c3)nn2)c(=O)n1O | < 1 | < 1 | > 24.9 | > 24.9 | 24.9 |  |  | 
 | O=c1c2cc(Br)ccc2n(Cc2cn(Cc3ccccc3)nn2)c(=O)n1O | < 1 | < 1 | > 23.7 | > 23.7 | 23.7 |  |  | 
 | O=c1c2cc(Br)ccc2n(Cc2cn(Cc3ccc(Br)cc3)nn2)c(=O)n1O | < 1 | < 1 | > 21.8 | > 21.8 | 21.8 |  |  | 
 | Cc1nnc(C(=O)NC(C)(C)c2nc(C(=O)NCc3ccc(F)cc3)c(O)c(=O)n2C)o1 |  |  | 0.011 | 0.0078 | > 55.8 |  |  | 
 | O=c1c2cc(Br)ccc2n(Cc2cn(Cc3ccc(Cl)cc3)nn2)c(=O)n1O | < 1 | < 1 | > 24.1 | > 24.1 | 24.1 |  |  | 
 | O=c1nc(Nc2cccc(-c3cn(CCc4ccccc4)nn3)c2)c2cccnc2n1O | > 20 | > 31 | 14.6 | 9.5 | > 294 |  |  | 
 | O=c1c2cc(Br)ccc2n(Cc2cn(Cc3ccc(F)c(F)c3)nn2)c(=O)n1O | < 1 | < 1 | > 24.7 | > 24.7 | 24.7 |  |  | 
Active | O=c1c2cc(Br)ccc2n(Cc2cn(Cc3ccc(F)cc3)nn2)c(=O)n1O | < 1 | < 1 | > 25.1 | > 25.1 | 25.1 |  |  | 
 | COc1cc2c(cc1Cc1cccc(Cl)c1F)c(=O)c(C(=O)O)cn2[C@H](CO)C(C)C |  |  | 0.0038 | 0.0023 | 6.3 |  |  | 
 | O=c1c2cc(Br)ccc2n(Cc2cn(Cc3ccc([N+](=O)[O-])cc3)nn2)c(=O)n1O | < 1 | < 1 | > 22.4 | > 22.4 | 22.4 |  |  | 
 | O=C(Cn1cc(-c2cccc(Nc3nc(=O)n(O)c4ncccc34)c2)nn1)c1ccc(F)cc1 | 1 | > 91 | > 273 | 3 | > 273 |  |  | 
 | O=c1nc(Nc2cccc(-c3cn(-c4cccc5ccccc45)nn3)c2)c2cccnc2n1O | > 4 | > 10 | 69.4 | 27.1 | > 279 |  |  | 
 | O=c1nc(Nc2ccccc2-c2cn(Cc3ccc(F)cc3)nn2)c2cccnc2n1O | < 1 | < 1 | > 2.7 | > 2.7 | 2.7 |  |  | 
 | O=C(Cn1cc(-c2cccc(Nc3nc(=O)n(O)c4ncccc34)c2)nn1)Nc1ccc(F)cc1 | 1 | > 1 | > 265 | 232 | > 265 |  |  | 
 | O=c1nc(Nc2cccc(-c3cn(CCCc4ccccc4)nn3)c2)c2cccnc2n1O | < 1 | 9 | > 239 | 26.1 | 239 |  |  | 
 | O=c1nc(Nc2cccc(-c3cn(Cc4ccc(F)cc4)nn3)c2)c2cccnc2n1O | > 103 | > 318 | 2.82 | 0.92 | > 291 |  |  | 
 | O=C(Cn1cc(-c2cccc(Nc3nc(=O)n(O)c4ncccc34)c2)nn1)Nc1ccc(C(F)(F)F)cc1 | 1 | 1 | > 239 | > 239 | > 239 |  |  | 
 | O=C(Cn1cc(-c2cccc(Nc3nc(=O)n(O)c4ncccc34)c2)nn1)Nc1ccccc1 | 1 | > 10 | > 275 | 26.8 | > 275 |  |  | 
 | Cc1nnc(C(=O)NC(C)(C)c2nc(C(=O)NCc3ccc(F)cc3)c(O)c(=O)n2C)o1 [RALTEGRAVIR POTASSIUM] |  |  |  |  |  | 0.016 | 0.0077 | > 51.8
 | Cc1cccc(Cn2cc(Cn3c(=O)n(O)c(=O)c4cc(Br)ccc43)nn2)c1 | < 1 | < 1 | > 24 | > 24 | 24 |  |  | 
 | O=c1c2cc(Br)ccc2n(Cc2cn(Cc3ccccc3Cl)nn2)c(=O)n1O | < 1 | < 1 | > 22.3 | > 22.3 | 22.3 |  |  | 
 | Cc1ccc(Cn2cc(-c3ccccc3Nc3nc(=O)n(O)c4ncccc34)nn2)cc1 | < 1 | < 1 | > 1.1 | > 1.1 | 1.1 |  |  | 

From ChEMBL document CHEMBL4177583, “1-Hydroxypyrido[2,3-d]pyrimidin-2(1H)-ones as novel selective HIV integrase inhibitors obtained via privileged substructure-based compound libraries” (Bioorg Med Chem, 2017)
